The results in this text go back to ChEMBL document CHEMBL4376862, “Synthesis and evaluation of novel chlorophyll a derivatives as potent photosensitizers for photodynamic therapy” (Eur J Med Chem, 2020).

Active and inactive are the calls of the source. The calls are words filed in the database; no cut-off is given here.

Data set [1] relates to A549. Description: Photodynamic antitumor activity against human A549 cells xenografted in BALB/c nude mouse assessed as survival time at 0.3 mg/kg, iv incubated for 24 hrs followed by laser light irradiation at 120 J/cm2 measured up to 70 days. It counts as functional, organism-based. In a few lines: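 Nude mice bearing A549 xenografts, 0.3 mg/kg drug i.v. then 650 nm laser 120 J/cm2 at 180 mW/cm2 after 24 h; survival shown as Kaplan-Meier with log-rank test, n = 5.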

The test system of data set [2] is Mus musculus. Kind of data set: Phototoxicity in ICR mouse assessed as ear weight at 0.45 mg/kg, iv followed by 10 mW/cm2 light irradiation for 10 mins at 1 day after drug challenge measured after 1 day of light irradiation (reference value: 12.6 +/- 1.2 mg). It counts as organism-based. To be noted: in vivo.
Data set [3] is described as follows: Induction of ROS generation in DMF solution assessed as slope of the photodegradation rate of DPBF at 2 uM followed by irradiation measured every 10 secs by spectrophotometric analysis. It counts as functional.
Data set [4] deals with Mus musculus. Kind of data set: Phototoxicity in ICR mouse assessed as change in skin of the backs 0.45 mg/kg, iv in presence of 10 mW/cm2 light irradiation for 10 mins upto 7 days measured after 1 day of light irradiation by H and E staining based microscopic analysis. It counts as organism-based. Conditions: in vivo.
Data set [5] deals with Mus musculus. Kind of data set: Phototoxicity in ICR mouse assessed as ear weight at 0.45 mg/kg, iv followed by 10 mW/cm2 light irradiation for 10 mins at 7 days after drug challenge measured after 1 day of light irradiation (13.2 +/- 1.6 mg). Conditions: in vivo. It counts as organism-based.
In data set [6] the test system is A549. Kind of data set: Photodynamic antitumor activity against human A549 cells xenografted in BALB/c nude mouse assessed as increase in tumor tissue damage at 0.3 mg/kg, iv incubated for 24 hrs followed by laser light irradiation at 120 J/cm2 measured up to 14 days. It counts as functional, organism-based. In a few lines:
(§1)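 Male BALB/c nude mice (5–6 weeks, 14–16 g) given 2×10^6 A549 cells s.c. in 0.2 mL PBS; at 6–7 mm tumors randomized into ten groups; drug via tail vein, 650 nm diode laser 120 J/cm2 at 180 mW/cm2 24 h later; caliper volume a×b²/2, followed 14 days.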
(In general: In xenograft studies the graft and the host belong to different species.)

For data set [7], the system named is Mus musculus. Kind of data set: Phototoxicity in ICR mouse assessed as change in exposed neck skin 0.45 mg/kg, iv in presence of 10 mW/cm2 light irradiation for 10 mins upto 7 days measured after 1day of light irradiation by H and E staining based microscopic analysis. Conditions: in vivo. It counts as organism-based.
Data set [8] has as its system Cavia porcellus. Description: Phototoxicity in guinea pig assessed as change in right ear weight 4.5 mg/kg, iv followed by 10 mW/cm2 light irradiation for 10 mins measured after 1 day of light irradiation (reference value: 40.4 +/- 2.4 mg). It counts as organism-based. Conditions: in vivo.
Data set [9] relates to A549. Description: Photodynamic antitumor activity against human A549 cells xenografted in BALB/c nude mouse assessed as reduction in tumor volume at 0.3 mg/kg, iv incubated for 24 hrs followed by laser light irradiation at 120 J/cm2 measured up to 14 days. It counts as functional, organism-based. In a few lines:
as §1

Data set [10] concerns Cavia porcellus. Description: Phototoxicity in guinea pig assessed as change in left ear weight 4.5 mg/kg, iv followed by 10 mW/cm2 light irradiation for 10 mins measured after 1 day of light irradiation (reference value: 39.2 +/- 1.8 mg). It counts as organism-based. To be noted: in vivo.
Data set [11] in a line: Dark toxicity in human A549 cells assessed as reduction in cell viability incubated under dark for 24 hrs measured after 48 hrs by MTT assay. It counts as cell-based. Conditions: read-out: TC50. In a few lines:
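A549 cells seeded at 5×10^4 cells/100 µL per well for 24 h, treated in the dark with […] (so in the source) for 24 h; MTT added 4 h, absorbance 570 nm, 48 h later; viability as OD treated/OD control; triplicate, mean ± SD.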

Data set [12] has as its system Mus musculus. Description: Phototoxicity in ICR mouse assessed as ear weight at 0.45 mg/kg, iv followed by 10 mW/cm2 light irradiation for 10 mins at 3 days after drug challenge measured after 1 day of light irradiation (reference value: 12.8 +/- 1.5 mg). It counts as organism-based. To be noted: in vivo.
The nature of data set [13]: Emission property of a compound in DMSO assessed as red shift at 5 uM on excitation with light at 410 to 415 nm by 3D fluorescence spectra analysis. It counts as physicochemical. In a few lines: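 Stock 1 mM in DMSO, measured at […] (so in the source); excitation scanned 350–640 nm, emission 600–750 nm, 1 nm steps, room temperature, quartz cuvettes; 3D fluorescence matrix spectra recorded.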

Data set [14] deals with Cavia porcellus. Description: Phototoxicity in guinea pig assessed as change in auricles of left ear at 4.5 mg/kg, iv in presence of 10 mW/cm2 light irradiation for 10 mins measured after 1day of light irradiation by H and E staining based microscopic analysis. It counts as organism-based. To be noted: in vivo.
Data set [15] has as its system A549. Description: Phototoxicity against human A549 cells assessed as reduction in cell proliferation irradiated with 1 J/cm2 of 650 nanometer laser light preincubated for 24 hrs measured after 48 hrs by MTT assay. It counts as functional, cell-based. Conditions: A549, light or radiation study. In a few lines:
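A549 cells seeded 5×10^4 cells/100 µL per well, given […] for 24 h, then 650 nm semiconductor laser at 1 J/cm2 (25 mW/cm2, 40 s); MTT 4 h, absorbance 570 nm; viability vs control; triplicate, mean ± SD.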
In general terms: Tetrazolium dyes change colour on reduction, which living cells bring about.

Data set [16] has as its system Cavia porcellus. Description: Phototoxicity in guinea pig assessed as change in back skin at 4.5 mg/kg, iv in presence of 10 mW/cm2 light irradiation for 10 mins measured after 1day of light irradiation by H and E staining based microscopic analysis. It counts as organism-based. Conditions: in vivo.
The test system of data set [17] is A549. Description: Photodynamic antitumor activity against human A549 cells xenografted in BALB/c nude mouse assessed as decrease in tumor weight at 0.3 mg/kg, iv followed by laser light irradiation at 120 J/cm2 measured after 14 days. It counts as functional. In a few lines:
as §1

Data set [18] deals with Cavia porcellus. Kind of data set: Phototoxicity in guinea pig assessed as change in back skin weight 4.5 mg/kg, iv followed by 10 mW/cm2 light irradiation for 10 mins measured after 1day of light irradiation (reference value: 72.4 +/- 3.1 mg). It counts as organism-based. To be noted: in vivo, 24 h.
The subject of data set [19] is Mus musculus. Description: Phototoxicity in ICR mouse assessed as ear weight at 0.45 mg/kg, iv followed by 10 mW/cm2 light irradiation for 10 mins at 5 days after drug challenge measured after 1 day of light irradiation (reference value: 12.9 +/- 1.4 mg). It counts as organism-based. To be noted: in vivo.
Data set [20] is described as follows: Therapeutic index, ratio of TC50 for human A549 cells under dark to IC50 for human A549 cells irradiated with 1 J/cm2 of 650 nanometer laser light. It counts as toxicity, cell-based. To be noted: read-out: TI. In a few lines:
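A549 cells (F-12K, 10% FBS, 37 °C, 5% CO2) seeded 24 h, then exposed to 0–10 photosensitizer for 24 h. Dark arm: MTT 48 h later. Light arm: 650 nm laser, 1 J/cm2 (25 mW/cm2, 40 s), then MTT. A570 viability relative to control, triplicate. Ratio = dark TC50 / irradiated IC50.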

Data set [21] in a line: Induction of ROS generation in DMF solution assessed as ROS quantum yield at 2 uM followed by irradiation measured every 10 secs by spectrophotometric analysis. It counts as functional.
Data set [22] has as its system Mus musculus. Kind of data set: Phototoxicity in ICR mouse assessed as change in auricles 0.45 mg/kg, iv in presence of 10 mW/cm2 light irradiation for 10 mins upto 7 days measured after 1day of light irradiation by H and E staining based microscopic analysis. It counts as organism-based. To be noted: in vivo.
A short description of data set [23]: Absorption property of compound in DMSO assessed as Q band absorption at 1 x 10^-3 mM by UV-spectra analysis. To be noted: 1 µM.
The nature of data set [24]: Drug uptake in human A549 cells incubated upto 24 hrs by fluorescence spectrophotometer analysis. It counts as ADME, cell-based. Conditions: a549, 24 h. In a few lines:
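A549 cells (F-12K, 10% FBS, 37 °C, 5% CO2) grown in 24 wells and exposed to photosensitizer for 0.5, 1, 2, 4, 8, 12 or 24 h; cells harvested by digestion, fluorescence read on a spectrophotometer.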

Data set [25] can be described thus: Octanol/water partition coefficient, logP of compound by shake flask method. It counts as physicochemical. In a few lines: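 Shake-flask method: equilibrium concentrations in octanol and water measured by UV-vis absorbance; log P taken as log of octanol/water concentration ratio (mg/L).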
The nature of data set [26]: Absorption property of compound in DMSO assessed as strong absorption wavelength at 1 x 10^-3 M by UV-spectra analysis. It counts as physicochemical. Conditions: 1000 µM. In a few lines:
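Stocks 1 mM in DMSO; spectra run over […] range (units as printed), 300–800 nm in 1 nm steps, room temperature, quartz cuvettes, UV-vis spectrophotometer.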

`CCCCCCOC(C)c1c(C)c2cc3nc(c4c5[nH]c(cc6nc(cc1[nH]2)C(C)=C6CC)c(C)c5C(=O)C4)[C@@H](CCC(=O)O)[C@@H]3C` (stereo partly drawn) [HPPH]: the result with A549 [1], with A549 [6] and in the data set on A549 [9] was Active. Also, the Activity with Mus musculus [2] is 12.8 mg; with Mus musculus [4], “Non-Toxic”; in the data set on Mus musculus [5], 13.2 mg; with Mus musculus [7] it was “Non-Toxic”; in the data set on Cavia porcellus [8], 42.2 mg; in the data set with Cavia porcellus [10], 42.6 mg. Further, the Activity with Mus musculus [12] is 13.3 mg; in [13], 661 to 669 nm; in the data set with Cavia porcellus [14], “Non-Toxic”; with Cavia porcellus [16], “Non-Toxic”; in the data set with A549 [17], 0.0212 g; with Cavia porcellus [18] it was 74.1 mg. The Activity in the data set with Mus musculus [19] was 13.1 mg; in the data set on Mus musculus [22], “Non-Toxic”. The K in data set [3] stood at 0.0357 s⁻¹. Besides, the CC50 at 24 h in data set [11] is 1950 nM. Further, in the data set on A549 [15], the 50% inhibitory concentration (IC50) is 330 nM. The selectivity ratio in data set [20] is 5.91. In addition, in [21], the Ratio was 1.78.

Regarding `C=Cc1c(C)c2cc3nc(c4c5[nH]c(cc6nc(cc1[nH]2)C(C)=C6CC)c(C)c5C(=O)C4)[C@@H](CCC(=O)NCC(=O)CCC(=O)O)[C@@H]3C`, the Activity in [23] was 669 nm; in data set [13], 661 to 669 nm; in the data set with A549 [17] it was 0.2826 g; in data set [26], 660 to 670 nm. For the same molecule, in [24], the Drug uptake result is on record as “Active”. Also, in data set [3], the K came out at 0.0251 s⁻¹. For the same molecule, in data set [11], the CC50 at 24 h amounted to 3190 nM. For the same molecule, the IC50 in the data set on A549 [15] was found to be 2010 nM. The molecule also returned a lipophilicity (logP) in [25] of 2.28. For the same molecule, in [20], the selectivity ratio came out at 1.59. Further, the Ratio in [21] turned out to be 1.25.

As a reminder, the IC50 is the concentration that gives 50% inhibition. As a reminder, the logP is the decadic logarithm of the partition coefficient of the neutral form, usually between octanol and water. High values mean higher lipophilicity, low ones lower lipophilicity.
